# In paper PMC7540576 (Chembiochem, 2020):
# Non-standard residues stand in square brackets, D forms with d. Residues, ends and D or L forms follow the SMILES beside them. *: point of attachment. Orn(α-tetramethylguanidino) = CN(C)C(=N[C@@H](CCCN)C(=O)*)N(C)C
# Key:
# [1] = tested on: A. baumannii ATCC 15308 ribosomes; experiment: Fluorescence polarization assay, 70S ribosome of A. baumannii; format: binding, Acinetobacter baumannii DSM 30008 / ATCC 15308; conditions: RF1 added at equimolar quantities to the A. baumannii ribosome preparation
# In short: (§1)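 70S ribosomes came from log-phase cultures (OD600 ~1): bead-mill lysis in HEPES buffer pH 7.6, DNase I/meropenem, clarification, then 165000 g for 17 h. Concentration by A260 (1 AU = 28 pmol/mL). In casein-blocked wells, ribosomes were twofold diluted in 23 steps (12 µmol/L–2.9 pmol/L) with Cf-labeled peptide added at 40 nmol/L, then incubated 90 min at 28 °C in the dark. Polarization read at ex485/em535. K_d came from a variable-slope dose-response fit of ≥2 triplicate experiments on different days.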
# [2] = tested on: ribosome of S. aureus DSM 6247; experiment: Fluorescence polarization assay, 70S ribosome of S. aureus; format: binding, Staphylococcus aureus DSM 6247; conditions: S. aureus ribosome versus E. coli ribosome
# In short: as §1
# [3] = tested on: E. coli BW25113; experiment: Antimicrobial activity; format: cell-based, Escherichia coli BW25113; conditions: broth micro dilution, 25 % MHB2, 7.5×10^6 cfu/mL, 37 °C, 20±2 h, triplicates
# In short: (§2)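 Broth microdilution in 25% MHB2. Aqueous peptide stock (3 g/L) serially twofold diluted from 128 µg/mL in eight steps. Overnight 25% MHB2 cultures were diluted 30-fold, grown 4 h (37 °C, 200 rpm), and adjusted by McFarland to give a final 7.5×10^6 cfu/mL. Plates were incubated 20±2 h at 37 °C and OD595 read. MIC was the lowest concentration preventing visible growth. Triplicates.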
# [4] = tested on: K. pneumoniae ATCC 10031; experiment: Antimicrobial activity; format: cell-based, Klebsiella pneumoniae DSM 681 / ATCC 10031; conditions: broth micro dilution, 25 % MHB2, 7.5×10^6 cfu/mL, 37 °C, 20±2 h, triplicates
# In short: as §2
# [5] = tested on: A. baumannii ATCC 15308; experiment: Antimicrobial activity; format: cell-based, Acinetobacter baumannii DSM 30008 / ATCC 15308; conditions: for MIC: broth micro dilution, 25 % MHB2, 7.5×10^6 cfu/mL, 37 °C, 20±2 h, triplicates
# In short: as §2
# [6] = tested on: P. aeruginosa ATCC 27853; experiment: Antimicrobial activity; format: cell-based, Pseudomonas aeruginosa DSM 1117 / ATCC 27853; conditions: broth micro dilution, 25 % MHB2, 7.5×10^6 cfu/mL, 37 °C, 20±2 h, triplicates
# In short: as §2
# [7] = tested on: S. aureus DSM 6247; experiment: Antimicrobial activity; format: cell-based, Staphylococcus aureus DSM 6247; conditions: broth micro dilution, 25 % MHB2, 7.5×10^6 cfu/mL, 37 °C, 20±2 h, triplicates
# In short: as §2
# [8] = tested on: E. coli BW25113; experiment: Bacterial uptake, peptide quantified by LC-MS; format: cell-based, Escherichia coli BW25113; conditions: high cell counts, 30 min
# In short: (§3)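 Cultures in 25% MHB2 were grown 4.0±0.25 h after 30-fold dilution, sized by OD600 (1.0 = 1.2×10^9 cfu/mL), pelleted and resuspended to 1.5×10^10 or 1.5×10^9 cfu/mL. Each was mixed 1:1 with medium containing 16 µg/mL peptide and shaken 30 min at 37 °C, with viable counts plated. Peptide in the supernatant (pellets also quantified) was measured by SPE then RP-HPLC-ESI-MS/MS MRM against a cell-free 8 µg/mL control and an on-plate calibration. Uptake was taken as the difference. Triplicate, repeated another day.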
# [9] = tested on: K. pneumoniae ATCC 10031; experiment: Bacterial uptake, peptide quantified by LC-MS; format: cell-based, Klebsiella pneumoniae DSM 681 / ATCC 10031; conditions: high cell counts, 30 min
# In short: as §3
# [10] = tested on: S. aureus DSM 6247; experiment: Bacterial uptake, peptide quantified by LC-MS; format: cell-based, Staphylococcus aureus DSM 6247; conditions: ∼7.5×10^9 cells/mL, 30 min, relative to cell-free medium, LC-MS MRM (Figure S3)
# In short: as §3
# [11] = tested on: Gram‐negatives (E. coli, K. pneumoniae, A. baumannii, P. aeruginosa); experiment: Bacterial uptake, values stated for the Gram-negatives together; format: cell-based; conditions: 30 min
# In short: as §3
# [12] = tested on: E. coli BL21AI; conditions: E. coli BL21AI incubated with 4 mg/L peptide; cited from earlier work
# [13] = calculated from reduced quantity in supernatant
smiles,measurement,setting,value
CC[C@H](C)[C@H](NC(=O)[C@H](Cc1ccc(O)cc1)NC(=O)[C@@H](NC(=O)[C@@H]1CCCN1C(=O)[C@H](CCCNC(=N)N)NC(=O)[C@H](CC(N)=O)NC(=O)[C@H](CC(N)=O)NC(=O)[C@H](CCCN)N=C(N(C)C)N(C)C)C(C)C)C(=O)N1CCC[C@H]1C(=O)N[C@@H](CCCNC(=N)N)C(=O)N1CCC[C@H]1C(=O)N[C@@H](CCCNC(=N)N)C(=O)N1CCC[C@H]1C(=O)N1CCC[C@H]1C(=O)N[C@@H](Cc1c[nH]cn1)C(=O)N1CCC[C@H]1C(=O)N[C@@H](CCCNC(=N)N)C(=O)N[C@@H](CC(C)C)C(=O)O [Api137] ({Orn(α-tetramethylguanidino)}-NNRPVYIPRPRPPHPRL-OH),Effect of recombinant E. coli RF1 on K d,[1],did not affect
same,"K d, fold higher than for E. coli",[2],34 fold
same,MIC,[3],4 (1.8) mg/L
same,MIC,[4],2 (0.9) mg/L
same,"MIC, fold difference E. coli versus A. baumannii",[5]; MIC 4 μg/mL for E. coli and 128 μg/mL for A. baumannii,32 fold
same,MIC,[5],128 (56) mg/L
same,MIC,[6],>128 (>56) mg/L
same,MIC,[7],>128 (>56) mg/L
CC[C@H](C)[C@H](NC(=O)[C@@H](CCCNC(=N)N)NC(=O)[C@H](CCCNC(=N)N)NC(=O)[C@@H]1CCCN1C(=O)[C@@H]1CCCN1C(=O)[C@H](CCCNC(=N)N)NC(=O)[C@@H]1CCCN1C(=O)[C@H](CCCNC(=N)N)NC(=O)[C@@H]1CCCN1C(=O)[C@H](CC(C)C)NC(=O)[C@H](Cc1ccc(O)cc1)NC(=O)[C@@H]1CCCN1C(=O)[C@@H]1CCCN1C(=O)[C@H](CCCCN)NC(=O)[C@H](CC(=O)O)NC(=O)[C@@H](N)C(C)C)C(=O)N[C@@H](Cc1ccc(O)cc1)C(=O)N[C@@H](CC(N)=O)C(=O)N[C@H](CCCNC(=N)N)C(N)=O [Onc112] (H-VDKPPYLPRPRPPR[dR]IYN[dR]-NH2),MIC,[3],8 (3.4) mg/L
same,MIC,[4],2 (0.8) mg/L
same,MIC,[5],32 (13.4) mg/L
same,MIC,[6],64 (26.8) mg/L
same,MIC,[7],64 (26.8) mg/L
same,"Peptide per single cell, on average",[8],0.5 fg
same,Uptake (peptide amount),[8],352 ng
same,Uptake rate,[8]; [13],~44%
same,"Peptide per single cell, on average",[9],0.3 fg
same,Uptake (peptide amount),[9],208 ng
same,Uptake rate,[9]; [13],~25%
same,Total quantities determined in supernatants and pellets,[10],around 110%
same,Relative peptide quantity in culture supernatants,"[11]; high cell counts ∼7.5×10^9 cells/mL, typical value, except for E. coli",around 75%
same,Uptake rates,"[11]; low cell counts, Gram-negatives",below 20%
same,Peptide per cell,[12],0.2 fg/cell
